We go through 31 compounds from ChEMBL document CHEMBL1122130, “Nonsteroidal antiinflammatory agents. 1. 10,11-Dihydro-11-oxodibenz[b, f]oxepinacetic acids and related compounds” (J Med Chem, 1982).

Usually ED50 stands for the midpoint of the dose-response relation. A low value points to greater potency. As a reminder, the LD50 is the dose expected to kill half of the subjects tested. A higher LD50 goes with a less toxic substance.

One data set is filed under the species Mus musculus. Nature of the data set: Effective dose for analgesic activity in mice. Format: functional. The essentials: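 Female ddN mice (18-22 g; 5-15 per dose) received compound in 0.5% aqueous tragacanth. Writhing was induced by intraperitoneal 0.03% phenylquinone, and writhes were counted over 15 min. ED50 was calculated by Litchfield–Wilcoxon.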
The test system of data set [1] is Rattus norvegicus. Nature of the data set: Effective dose for antiinflammatory activity in carrageenan paw edema assay in rats after oral administration. The format is functional. The essentials: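 Male Wistar rats (120-150 g; 5-10 per dose) were dosed orally in 0.5% aqueous tragacanth. Edema was induced by subcutaneous injection of 1% aqueous carrageenan into the left hind paw.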
(In general: The carrageenan paw model is a standard test of acute inflammation.)

Data set [2] in a line: Lethal dose determined in rats when administered perorally. The settings on record: rat, in vivo, po. Format: toxicity, organism-based. The procedure, abridged: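 Male Wistar rats (150-230 g), dosed orally with compound dissolved or suspended in 0.5% aqueous tragacanth. LD50 taken from mortality over 7 days and calculated by the Litchfield-Wilcoxon method.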
Data set [3] deals with Rattus norvegicus. Nature of the data set: Compound was evaluated for the induction no of gastric ulcers in rats when administered perorally. Format: functional, Stomach. The essentials:
(§1)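 Male Wistar rats were fasted 24 h and given compound once orally in 0.5% aqueous tragacanth. Stomachs were removed 6 h later and examined macroscopically. UD50 (dose causing ulcers in 50% of rats) was taken from each compound's regression line.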

The test system of data set [4] is Rattus norvegicus. Nature of the data set: Compound was evaluated for the induction of gastric ulcers in rats after oral administration. Format: functional. The settings on record: Stomach. The procedure, abridged:
as §1

The species named for data set [5] is Rattus norvegicus. Nature of the data set: Analgesic activity measured as silver nitrate induced arthritic pain in rats. The format is functional. The procedure, abridged:
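Pain in the arthritic rat paw was provoked with silver nitrate. Compounds were given in 0.5% aqueous tragacanth, and ED50 was calculated by the Litchfield–Wilcoxon method.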

Data set [6] concerns Rattus norvegicus. Nature of the data set: compound was evaluated for the induction no of gastric ulcers in rats when administered perorally. Format: functional, Stomach. The procedure, abridged:
as §1

Data set [7] is filed under the species Rattus norvegicus. Nature of the data set: Antipyretic activity measured as yeast induced fever assay in rats. The format is functional. The essentials: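 Male Wistar rats (350-500 g); hyperthermia induced by subcutaneous injection of 15% yeast suspension. Test compounds dissolved or suspended in 0.5% aqueous tragacanth and administered. ED50 calculated by the Litchfield–Wilcoxon method.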

As for `O=C(O)Cc1ccc2c(c1)C(=O)Cc1cc(F)ccc1O2`, the ED50 is over 100 mg/kg in the data set filed under Mus musculus and at least 80 mg/kg in the data set with Rattus norvegicus [1].

As to `O=C(O)Cc1ccc2c(c1)C=Cc1ccc(Cl)cc1O2`, the ED50 was 9.53 mg/kg in the data set listed under Mus musculus and 61.4 mg/kg in the data set on Rattus norvegicus [1].

With `O=C(O)Cc1ccc2c(c1)C(O)Cc1cc(F)ccc1O2` (stereo not given), the values for the ED50 in the data set filed under Mus musculus and in the data set with Rattus norvegicus [1] were over 100 mg/kg and over 80 mg/kg, respectively.

Consider `O=C(O)Cc1ccc2c(c1)Oc1ccccc1NC2=O`, for which the ED50 in the data set filed under Mus musculus was over 100 mg/kg; in the data set on Rattus norvegicus [1], over 80 mg/kg.

For `O=C(O)Cc1ccc2c(c1)C(O)Cc1cc(Cl)ccc1O2` (stereo not given), the ED50 was over 100 mg/kg in the data set listed under Mus musculus and over 80 mg/kg in the data set on Rattus norvegicus [1].

Turning to `O=C(O)Cc1ccc2c(c1)Oc1ccccc1CC2=O`, the values for the ED50 in the data set filed under Mus musculus and in the data set on Rattus norvegicus [1] were at least 100 mg/kg and 56.9 mg/kg, respectively.

For the compound `Cc1ccc2c(c1)CC(=O)c1cc(C(C)C(=O)O)ccc1S2` (stereo not given), the ED50 in the data set filed under Mus musculus turned out to be 3.1 mg/kg. In data set [2], this compound showed an LD50 of over 100 mg/kg. The UD50 in the data set with Rattus norvegicus [3] was found to be 11.3 mg/kg.

With `O=C(O)Cc1ccc2c(c1)C(O)Cc1ccccc1O2` (stereo not given), the results for the ED50 in the data set filed under Mus musculus and in the data set on Rattus norvegicus [1] were 44.6 mg/kg and 24.3 mg/kg, respectively.

For the compound `Cc1ccc2c(c1)C=Cc1cc(CC(=O)O)ccc1O2`, the values for the ED50 in the data set listed under Mus musculus and in the data set on Rattus norvegicus [1] were over 100 mg/kg and over 80 mg/kg, respectively.

For the compound `O=C(O)Cc1ccc2c(c1)C(=O)Cc1cc(Cl)ccc1O2`, the ED50 in the data set filed under Mus musculus was at least 100 mg/kg; with Rattus norvegicus [1], at least 80 mg/kg.

For `Cc1ccc2c(c1)CC(O)c1cc(CC(=O)O)ccc1O2` (stereo not given), the figures for the ED50 in the data set listed under Mus musculus and in the data set on Rattus norvegicus [1] were over 100 mg/kg and over 80 mg/kg, respectively.

Take `O=C(O)Cc1ccc2c(c1)C(=O)Cc1ccccc1O2`: the ED50 in the data set listed under Mus musculus came to 34.4 mg/kg; with Rattus norvegicus [1], 10.8 mg/kg.

Take `CC(C(=O)O)c1ccc2c(c1)C(=O)Cc1ccccc1O2` (stereo not given): in the data set listed under Mus musculus, the 50% effect level (ED50) was put at a dose of 17.8 mg/kg.

For `CC(C(=O)O)c1ccc2c(c1)C(=O)Nc1ccccc1O2` (stereo not given), the ED50 in the data set listed under Mus musculus is over 100 mg/kg; in the data set with Rattus norvegicus [1], over 80 mg/kg.

On to `O=C(O)Cc1ccc2c(c1)C=Cc1ccccc1O2`, for which the ED50 in the data set listed under Mus musculus was over 100 mg/kg; with Rattus norvegicus [1], 28.3 mg/kg.

Turning to `Cc1ccc2c(c1)CC(=O)c1cc(CC(=O)O)ccc1O2`, the 50% effect level in the data set filed under Mus musculus (ED50) was put at a dose of 13.8 mg/kg.

For the compound `O=C(O)Cc1ccc2c(c1)C=Cc1cc(Cl)ccc1O2`, the values for the ED50 in the data set listed under Mus musculus and with Rattus norvegicus [1] were over 100 mg/kg and over 80 mg/kg, respectively.

Take `O=C(O)Cc1ccc2c(c1)C(=O)Cc1ccc(Cl)cc1O2`: the ED50 in the data set listed under Mus musculus was over 100 mg/kg; with Rattus norvegicus [1], at least 80 mg/kg.

On to `O=C(O)Cc1ccc2c(c1)C(=O)Nc1ccccc1O2`, for which the figures for the ED50 in the data set listed under Mus musculus and in the data set on Rattus norvegicus [1] were over 100 mg/kg and over 80 mg/kg, respectively.

Regarding `CC(C(=O)O)c1ccc2c(c1)C(O)Cc1ccccc1O2` (stereo not given), the median effective dose (ED50) in the data set listed under Mus musculus was over 100 mg/kg; in the data set on Rattus norvegicus [1], over 80 mg/kg.

Take `O=C(O)Cc1ccc2c(c1)Oc1ccccc1CC2O` (stereo not given): the ED50 was over 100 mg/kg in the data set listed under Mus musculus and over 80 mg/kg in the data set on Rattus norvegicus [1].

`Cc1ccc2c(c1)C=Cc1cc(C(C)C(=O)O)ccc1S2` (stereo not given): the ED50 is over 100 mg/kg in the data set listed under Mus musculus and over 80 mg/kg with Rattus norvegicus [1].

As for `O=C(O)Cc1ccc2c(c1)C(O)Cc1ccc(Cl)cc1O2` (stereo not given), the ED50 in the data set filed under Mus musculus was over 100 mg/kg; in the data set with Rattus norvegicus [1] it was over 80 mg/kg.

Regarding `O=C(O)Cc1ccc2c(c1)C=Cc1cc(F)ccc1O2`, the ED50 was over 100 mg/kg in the data set filed under Mus musculus and over 80 mg/kg with Rattus norvegicus [1].

Regarding `O=C(O)Cc1ccc2c(c1)Oc1ccccc1C=C2`, the ED50 is over 100 mg/kg in the data set filed under Mus musculus and over 80 mg/kg with Rattus norvegicus [1].

Consider `CC(C(=O)O)c1ccc2c(c1)C=Cc1ccccc1O2` (stereo not given), for which the values for the ED50 in the data set listed under Mus musculus and in the data set on Rattus norvegicus [1] were over 100 mg/kg and at least 80 mg/kg, respectively.

With `Cc1ccc2c(c1)C=Cc1cc(C(C)C(=O)O)ccc1O2` (stereo not given), the 50% effective dose (ED50) in the data set filed under Mus musculus is over 100 mg/kg; with Rattus norvegicus [1], over 80 mg/kg.

Regarding `Cc1ccc2c(c1)CC(O)c1cc(C(C)C(=O)O)ccc1S2` (stereo not given), the ED50 in the data set filed under Mus musculus was over 100 mg/kg; in the data set on Rattus norvegicus [1], over 80 mg/kg.

As for `Cc1ccc2c(c1)CC(O)c1cc(C(C)C(=O)O)ccc1O2` (stereo not given), the ED50 was over 100 mg/kg in the data set filed under Mus musculus and over 80 mg/kg with Rattus norvegicus [1].

For `Cc1ccc2c(c1)CC(=O)c1cc(C(C)C(=O)O)ccc1O2` (stereo not given) [BERMOPROFEN], the ED50 in the data set listed under Mus musculus was 6.51 mg/kg; with Rattus norvegicus [4] it was 13.8 mg/kg. For the same compound, the LD50 in data set [2] came to 147 mg/kg.

Regarding `COc1ccc2c(c1)c(CC(=O)O)c(C)n2C(=O)c1ccc(Cl)cc1` [INDOMETHACIN], the values for the 50% effective dose (ED50) in the data set listed under Mus musculus, in the data set listed under Rattus norvegicus [5] and in the data set listed under Rattus norvegicus [7] were 0.62 mg/kg, 4.3 mg/kg and 0.22 mg/kg, respectively. In addition, the UD50 in the data set on Rattus norvegicus [6] came out at 8 mg/kg. In addition, in data set [2], the LD50 is 18.5 mg/kg.
